The text below walks through data of PMC3984478 (Cancer cell, 2012).

Series [1] relates to NF-κB reporter activity in HBL-1 cells. The series is described as follows: NF-κB reporter assay in HBL-1. The class given is cell-based, human. The conditions noted are these: 200 nM. In outline: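 NF-κB luciferase reporter in HBL-1 cells treated with 200 nM test compound, 50 µM Z-VRPR-FMK or vehicle for 8 and 24 hr. Activity is given as % of vehicle, normalised to an internal control. Statistics used ANOVA with Bonferroni post-test.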

Series [2] deals with ABC-DLBCL cell lines HBL-1 and TMD8, GCB-DLBCL cell line OCI-Ly1. More on the design: species or system human. The conditions noted are these: 48 hr, cell-based assays. In a few lines: (§1)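 Cells received a single dose of test compound over a concentration range and proliferation was read at 48 hr by luminescent ATP quantification. Luminescence was converted to cell number using per-line standard curves built from trypan blue counts. Viability was normalised to controls and expressed as 1 − fractional viability, and GI25/GI50 were fitted. Experiments were run three times in triplicate.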

The next series has as its target caspase-9 (Homo sapiens, UniProt P55211). The series is described as follows: Caspase selectivity. Format: biochemical.
The next series relates to OCI-Ly1 xenografts. Briefly: OCI-Ly1 xenograft in NOD-SCID mice. Format: in vivo. To be noted: IP 25 mg/kg/day, 14 injections. In a few lines:
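Eight-week-old male NOD-SCID (NOD.CB17-Prkdcscid/J) mice received 10^7 low-passage cells subcutaneously in 50% Matrigel in the right flank. At an average tumour size of 120 mm3, mice were randomised to test compound 25 mg/kg/day IP or vehicle (5% DMSO) for 14 consecutive days and sacrificed 24 hr after the 14th injection. Caliper volume, (smallest diameter² × largest)/2, was taken three times weekly. Ki-67 IHC was counted per high-power field.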

For series [3], the system named is MALT1 substrate cleavage in HBL-1 and TMD8 cell lines. Briefly: Cleavage of MALT1 substrates A20, BCL10, RELB, western blot with MG-132. Format: cell-based, human. To be noted: 2 µM, 30 min, then 5 µM MG-132 for 1 or 2 hr. In outline:
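HBL-1 and TMD8 cells were pretreated for 30 min with 2 µM test compound or vehicle. Proteasome inhibitor MG-132 (5 µM) was then added for a further 1 or 2 hr so that cleaved substrate forms could accumulate. Western blots were probed for A20, RELB and BCL10, and cleavage products were identified by band position.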
(A western blot detects proteins with antibodies after separation by electrophoresis.)

The test system of series [4] is NF-κB reporter in 293T cells expressing MALT1 C464A. Briefly: NF-κB reporter assay, PMA/ionomycin, BCL10 + MALT1 C464A. The class given is cell-based. To be noted: 2 µM pretreatment 30 min, PMA/ionomycin 2 hr.
Series [5] has as its system NF-κB reporter in 293T cells expressing MALT1 WT. Briefly: NF-κB reporter assay, PMA/ionomycin, BCL10 + MALT1 WT. The conditions noted are these: 2 µM pretreatment 30 min, PMA/ionomycin 2 hr. The class given is cell-based. On the technique in general: Reporter assays use an easily measured gene product as a stand-in for the process of interest.
For series [6], the system named is ABC-DLBCL cell lines HBL-1 and TMD8. Briefly: Caspase-3/7 cleavage assay. The class given is cell-based, human. In a few lines:
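Caspase-3/7 cleavage assay run within 48 hr of exposure to increasing concentrations of test compound.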

The subject of another series is HBL-1 and TMD8 cells. Briefly: Trypan blue cell number and Annexin V+ DAPI− apoptosis time course, 14 days. Format: cell-based, human. The conditions noted are these: treated daily at GI25 and GI50, 14 days. In a few lines: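 Cell lines were dosed with test compound every 24 hr. Every 48 hr for 14 days, cells were counted by trypan blue exclusion and apoptosis was measured as Annexin V+ DAPI− by flow cytometry. Cell number is expressed as % of vehicle at each time point.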

Series [7] concerns HBL-1 cells. The series is described as follows: Recovery of cells after a single dose. Format: cell-based, human. The conditions noted are these: 0.2 µM dose level.
Series [8] has as its system HBL-1 cells. The series is described as follows: BrdU incorporation-DAPI cell cycle. The class given is cell-based, human. To be noted: 24 and 48 hr. In a few lines: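 HBL-1 cells were treated with test compound for 24 and 48 hr, then pulse-labelled with BrdU and co-stained with DAPI. Cell-cycle phases (S, G1-0, sub-G0) were read by flow cytometry. Data are mean ± SD of two independent experiments.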
(Incorporation of labelled thymidine or its analogues reports DNA synthesis.)

The target of series [9] is paracaspase domain of MALT1 (residues 329–728) (Homo sapiens, UniProt Q9UDY8). The series is described as follows: HSQC NMR binding.
For another series, the system named is C57BL/6 mice. The series is described as follows: Toxicity in mice. The class given is in vivo.
Series [10] concerns GCB-DLBCL cell lines (OCI-Ly7 and OCI-Ly1). The series is described as follows: Growth inhibition, ATP-based luminescent assay. The conditions noted are these: two GCB-DLBCL cell lines, single dose, 48 hr. The class given is cell-based, human. In outline: as §1

Chain of caspase-9 (P55211 whole entry, species assumed): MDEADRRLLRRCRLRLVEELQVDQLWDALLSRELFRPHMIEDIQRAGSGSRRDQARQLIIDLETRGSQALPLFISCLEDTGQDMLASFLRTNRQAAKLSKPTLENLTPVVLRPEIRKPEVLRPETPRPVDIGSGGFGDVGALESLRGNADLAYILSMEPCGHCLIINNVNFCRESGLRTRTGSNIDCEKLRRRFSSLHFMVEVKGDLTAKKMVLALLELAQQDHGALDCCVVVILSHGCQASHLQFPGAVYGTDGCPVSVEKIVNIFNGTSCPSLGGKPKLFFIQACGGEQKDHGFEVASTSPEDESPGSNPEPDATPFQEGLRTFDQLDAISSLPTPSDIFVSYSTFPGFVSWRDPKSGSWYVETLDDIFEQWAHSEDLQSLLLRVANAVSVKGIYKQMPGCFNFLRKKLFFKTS
Chain of paracaspase domain of MALT1 (residues 329–728) (Q9UDY8 329-728): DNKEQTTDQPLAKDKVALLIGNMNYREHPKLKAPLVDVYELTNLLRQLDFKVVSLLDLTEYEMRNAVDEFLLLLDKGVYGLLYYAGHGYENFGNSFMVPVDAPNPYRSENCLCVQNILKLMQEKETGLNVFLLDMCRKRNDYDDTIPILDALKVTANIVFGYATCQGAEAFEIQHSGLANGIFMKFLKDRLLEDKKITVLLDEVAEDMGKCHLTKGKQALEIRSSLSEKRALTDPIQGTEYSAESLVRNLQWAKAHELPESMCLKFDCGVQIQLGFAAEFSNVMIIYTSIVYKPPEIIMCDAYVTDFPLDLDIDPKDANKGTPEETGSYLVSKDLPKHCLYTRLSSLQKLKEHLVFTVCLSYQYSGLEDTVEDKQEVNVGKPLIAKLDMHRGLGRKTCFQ

On to `COCCOc1nc(-c2ccc(Cl)c(Cl)c2)n(-c2ccc(NC(=O)CCl)cc2)n1` [MI-2], for which the “reduction in NF-κB reporter activity” value in [1] (8 hr) is on record as 20%. In series [1] (24 hr), the “reduction in NF-κB reporter activity” value stood at 50%. Further, the “25% growth-inhibitory concentration (GI25)” value in series [2] is recorded as “high-nanomolar range”. Besides, the “activity against caspase-9” value on caspase-9 is “little activity”. In addition, in the series with OCI-Ly1 xenografts, the “apoptotic cells (TUNEL) relative to vehicle” value is recorded as “not in OCI-Ly1 xenografts”, the “proliferation (Ki-67 staining) compared to vehicle” value is listed as “no difference” and the “tumor growth versus vehicle” value is “no effect on the growth”. In addition, in series [3], the “cleavage of A20, BCL10, and RELB” value is recorded as “diminished the abundance of cleaved forms and/or increased the abundance of full-length proteins”. Also, the “NF-κB induction by PMA/ionomycin” value in series [4] is recorded as “did not significantly affect”. The “NF-κB induction by PMA/ionomycin” value in series [5] is given as “significantly inhibited NF-κB induction”. Further, the “apoptosis (caspase-3/7 cleavage)” value in [6] is listed as “dose-dependent apoptosis within 48 hr”. In addition, in the series on HBL-1 and TMD8 cells, the “cell number and apoptosis” value is on record as “profoundly suppressed”. The recovery of cells result in the series with HBL-1 cells [7] is recorded as “only started to become evident after 48 hr”. Moreover, in the series on HBL-1 cells [8], the “cell cycle (BrdU-DAPI)” value was “dose-dependent decrease in S phase”. Also, in series [9], the “binding by HSQC NMR” value is given as “robust interaction”. Also, in the series on C57BL/6 mice (daily IP 25 mg/kg over 14 days), the “Complete peripheral blood counts, biochemistry, and liver function tests” value was “normal”. In addition, the “toxicity 1: physical indicators of sickness” value in the series on C57BL/6 mice (daily IP, increasing doses 0.05 to 25 mg/kg over 10 days, cumulative 51.1 mg/kg) is on record as “no evidence of lethargy, weight loss”. In addition, the growth inhibition result in [10] is “resistant”.
